A short description of assay [1]: nonspecific flux increase, KCNQ1-free cells – parental CHO cells, counter-screen for KCNQ1 potentiator project (AID 493006;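 active = duplicate-averaged activation above buffer control mean plus 5 SD of those controls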). Particulars: parental CHO-K1 cells, FluxOR thallium flux, at 10 µM; stronger effect = higher value. The essentials:
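Benchmarks – buffer and R-L3 controls · Assay system – untransfected host CHO-K1 cells with FluxOR thallium dye · Measure – fluorescence change ratio scaled 0% buffer, 100% R-L3 · Technique – kinetic thallium-flux fluorescence · Timing – overnight 37 °C plating, 90 min RT dye, 20 min compound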
On the technique in general: The purpose of a counterscreen is to sort out artefacts and off-target activity.

For assay [2], the target named is Potassium voltage-gated channel subfamily KQT member 1 (Homo sapiens) (UniProt P51787). As to the kind of experiment: enhancement of KCNQ1 channel thallium flux – FluxOR thallium flux, CHO cells, duplicates, confirmation (AID 493007;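 active = potentiation averaged over duplicate wells exceeding buffer-only control mean by more than 3 SD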;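 as to outcome: cells depolarized by a potassium plus thallium sulfate stimulus after compound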). Particulars: KCNQ1 cell line, FluxOR thallium flux fluorescence, at 10 µM; stronger effect = higher value, % of reference activator effect, buffer zero. The method, boiled down: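 Material: CHO cells stably expressing the KCNQ1 potassium channel / Times: dye 90 min then compound 20 min, both at room temperature / Detection: kinetic thallium influx fluorescence with FluxOR dye, 10 s baseline, 110 s post-stimulus / Benchmarks: buffer-only wells as 0% and R-L3 activator as 100% / Replicates: each compound tested in duplicate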
Potassium voltage-gated channel subfamily KQT member 1 (Homo sapiens), sequence (P51787 whole entry, looked up): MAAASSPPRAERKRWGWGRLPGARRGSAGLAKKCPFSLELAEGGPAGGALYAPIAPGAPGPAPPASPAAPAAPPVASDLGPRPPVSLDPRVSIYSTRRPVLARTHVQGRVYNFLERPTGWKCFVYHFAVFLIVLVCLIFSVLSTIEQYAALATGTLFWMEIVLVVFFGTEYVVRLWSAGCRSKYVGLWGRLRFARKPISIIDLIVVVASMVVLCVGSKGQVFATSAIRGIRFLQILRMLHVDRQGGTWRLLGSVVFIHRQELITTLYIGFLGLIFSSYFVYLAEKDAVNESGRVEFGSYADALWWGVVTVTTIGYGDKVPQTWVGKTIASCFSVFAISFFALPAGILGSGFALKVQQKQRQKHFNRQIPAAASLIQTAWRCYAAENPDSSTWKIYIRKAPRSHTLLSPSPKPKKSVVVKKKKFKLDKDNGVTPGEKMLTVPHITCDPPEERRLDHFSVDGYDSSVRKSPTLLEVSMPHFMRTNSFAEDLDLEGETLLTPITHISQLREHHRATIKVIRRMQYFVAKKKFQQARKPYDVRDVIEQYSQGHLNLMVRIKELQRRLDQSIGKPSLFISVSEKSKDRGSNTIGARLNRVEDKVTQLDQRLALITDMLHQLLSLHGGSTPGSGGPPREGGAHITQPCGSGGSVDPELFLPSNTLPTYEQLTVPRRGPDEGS

Assay [3] deals with Potassium voltage-gated channel subfamily KQT member 2 (Rattus norvegicus) (UniProt O88943). As to the kind of experiment: KCNQ2 thallium flux enhancement – KCNQ2-CHO-K1 cells, selectivity assay for KCNQ1 potentiator project (AID 493009).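 Also: assay conditions were tuned for KCNQ1 rather than KCNQ2 modulators; signal is max minus min fluorescence divided by baseline after thallium stimulus.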 Particulars: FluxOR thallium flux fluorescence, at 10 µM; stronger effect = higher value, scaled: buffer 0, activator control 100.
Potassium voltage-gated channel subfamily KQT member 2 (Rattus norvegicus), sequence (O88943 whole entry, looked up): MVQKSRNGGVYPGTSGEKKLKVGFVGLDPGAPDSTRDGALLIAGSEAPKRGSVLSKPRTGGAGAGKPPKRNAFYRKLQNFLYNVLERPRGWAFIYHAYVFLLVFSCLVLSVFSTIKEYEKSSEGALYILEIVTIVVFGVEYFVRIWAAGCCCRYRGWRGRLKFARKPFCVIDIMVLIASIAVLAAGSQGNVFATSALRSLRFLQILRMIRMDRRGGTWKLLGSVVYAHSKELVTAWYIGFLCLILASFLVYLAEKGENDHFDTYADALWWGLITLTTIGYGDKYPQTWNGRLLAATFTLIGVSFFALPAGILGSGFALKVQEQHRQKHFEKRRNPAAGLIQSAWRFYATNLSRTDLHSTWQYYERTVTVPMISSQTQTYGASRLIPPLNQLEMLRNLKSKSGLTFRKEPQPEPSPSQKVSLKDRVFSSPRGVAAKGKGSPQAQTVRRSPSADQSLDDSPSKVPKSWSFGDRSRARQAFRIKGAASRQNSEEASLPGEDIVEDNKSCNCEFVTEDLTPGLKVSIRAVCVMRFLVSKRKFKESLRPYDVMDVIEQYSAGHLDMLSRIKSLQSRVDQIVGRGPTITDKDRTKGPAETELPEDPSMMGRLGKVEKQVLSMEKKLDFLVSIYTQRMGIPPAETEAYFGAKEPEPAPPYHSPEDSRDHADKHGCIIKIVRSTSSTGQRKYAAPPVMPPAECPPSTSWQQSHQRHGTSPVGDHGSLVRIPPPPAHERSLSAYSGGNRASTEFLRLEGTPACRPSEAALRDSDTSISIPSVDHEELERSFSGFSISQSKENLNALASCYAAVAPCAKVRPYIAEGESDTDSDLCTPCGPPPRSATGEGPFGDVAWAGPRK
Assay [4] concerns the target Potassium voltage-gated channel subfamily KQT member 1 (Homo sapiens) (UniProt P51787). Nature of the assay: KCNQ1 activators by electrophysiology – IonWorks patch clamp, KCNQ1-CHO cells, orthogonal assay for KCNQ1 potentiator project, confirmation (AID 493184;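 active = current rise at least 3 SD above the untreated control mean in each of two repeat wells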). Particulars: automated patch clamp current, at 10 µM; stronger effect = higher value. The method, boiled down:
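Probe or stimulus: depolarizing pulse to +40 mV from -90 mV; Material: CHO cells carrying KCNQ1; Compound: one dose, 10 µM final; Signal: automated voltage clamp, amphotericin B perforated patch; Read-out basis: percent current increase versus pre-compound level; Buffer or medium: pH 7.4 external bath; Replication: duplicates.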

The target of assay [5] is Potassium voltage-gated channel subfamily E member 1 (Homo sapiens) + Potassium voltage-gated channel subfamily KQT member 1 (Homo sapiens) (UniProt P15382+P51787). As to the kind of experiment: KCNQ1-E1 channel activation – thallium flux, CHO-K1 KCNQ1/E1 cells, selectivity assay for KCNQ1 potentiator project, confirmation (AID 493186;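 active = mean duplicate activation above the buffer control mean plus 5 SD of those controls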). Particulars: FluxOR thallium flux, at 10 µM; stronger effect = higher value. The essentials:
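system = KCNQ1/E1-expressing stable CHO-K1 cell line | doses = single compound concentration per well | times = dye 90 min, compound 20 min, room temperature | measured by = FluxOR Tl+ flux fluorescence, kinetic read | evaluation = fluorescence rise relative to baseline, as percent of R-L3 response above buffer | controls = buffer and R-L3 | replicates = duplicate wells per compound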

The structures appear in SMILES notation. Calls of active or inactive are those of the source.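 The calls were made as follows, unless noted: active = mean duplicate potentiation above the buffer control mean plus 5 SD of buffer wells; inactive = the rest.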

Potassium voltage-gated channel subfamily E member 1 (Homo sapiens) + Potassium voltage-gated channel subfamily KQT member 1 (Homo sapiens), sequence (P51787 whole entry, looked up): as the sequence (P51787 whole entry, looked up) above

Take `Nc1nc(CCl)nc(Nc2ccc3ccccc3c2)n1`: the outcome in assay [1], in assay [2], in assay [3], in assay [4] and in assay [5] was inactive.
Regarding `CCn1c(SCC(=O)Nc2ccccc2F)nnc1-c1cnccn1`, the outcome in assay [1], in assay [2], in assay [3], in assay [4] and in assay [5] was inactive.
Consider `Cc1ccc(OCC(=O)NNC(=S)NC(=O)C2CCCCC2)c(C)c1`, for which the result in assay [1], in assay [3], in assay [4] and in assay [5] was inactive. Besides, the potentiation in assay [2] was 26.5% (active).
`COc1cc(C(=O)Nc2ccc3c(c2)nc(C)n3C)cc(OC)c1OC`: the outcome in assay [1], in assay [2], in assay [3], in assay [4] and in assay [5] was inactive.
In the case of `COc1ccc(OCC(=O)NC(=S)NNC(=O)COc2ccc(Br)cc2Cl)cc1`, the outcome in assay [1], in assay [3], in assay [4] and in assay [5] was inactive. Besides, the potentiation in assay [2] is 18.5% (active).
As to `Cc1ccc(C(=O)NC(=S)N2CCN(c3cc(C)ccc3C)CC2)cc1`, the outcome in assay [1], in assay [3], in assay [4] and in assay [5] was inactive. In addition, in assay [2], the potentiation is 50% (active).
Consider `CC(=O)Nc1ccc(/C=N/NC(=O)c2cccc(S(=O)(=O)N3CCOCC3)c2)cc1`, for which the outcome in assay [1], in assay [2], in assay [3], in assay [4] and in assay [5] was inactive.
For the compound `Cc1ccc(C(=O)CSc2nnc3c4ccccc4nc(C(C)(C)C)n23)cc1`, the result in assay [1], in assay [2], in assay [3], in assay [4] and in assay [5] was inactive.
Take `COc1ccc(C2(C)CC(C)(C)Nc3ccccc32)cc1` (stereo not given): the result in assay [1], in assay [3], in assay [4] and in assay [5] was inactive. Moreover, the potentiation in assay [2] is 68.5% (active).
As for `Cc1cccc(C(=O)O/N=C(\N)c2cccc([N+](=O)[O-])c2)c1`, the outcome in assay [1], in assay [2], in assay [3], in assay [4] and in assay [5] was inactive.
`COc1ccc2c(c1)[nH]c1c(=O)n(/N=C/c3ccc(OC)c(CN4CCCC4)c3)cnc12`: the outcome in assay [1], in assay [2], in assay [3], in assay [4] and in assay [5] was inactive.
As for `CN(C)CCNc1nc2sc3c(c2c(=O)n1CCc1ccccc1)CCCCC3`, the outcome in assay [1], in assay [3], in assay [4] and in assay [5] was inactive. In addition, the potentiation in assay [2] was 19% (active).
In the case of `Cn1ccnc1C(=O)c1cccc([N+](=O)[O-])c1`, the result in assay [1], in assay [3], in assay [4] and in assay [5] was inactive. Moreover, the potentiation in assay [2] was 18.5% (active).
For `Cc1cc(C(=O)NCc2ccc(S(N)(=O)=O)cc2)ccc1[N+](=O)[O-]`, the outcome in assay [1], in assay [2], in assay [3], in assay [4] and in assay [5] was inactive.
With `NC(=Nc1ccc(Cl)cc1)c1ccccc1`, the outcome in assay [1], in assay [2], in assay [3], in assay [4] and in assay [5] was inactive.
As for `O=C(CSc1ccccn1)N1CCN(S(=O)(=O)c2ccc(Cl)cc2)CC1`, the outcome in assay [1], in assay [2], in assay [3], in assay [4] and in assay [5] was inactive.
Turning to `Cc1c(C(=O)Nc2ccc(F)cc2)oc2ccc(S(=O)(=O)N3CC(C)CC(C)C3)cc12` (stereo not given), the outcome in assay [1], in assay [2], in assay [3], in assay [4] and in assay [5] was inactive.
Turning to `Cc1ccc(NC2=C(Cl)C(=O)OC2OC(=O)c2ccc(C)cc2)cc1` (stereo not given), the outcome in assay [1], in assay [2], in assay [3], in assay [4] and in assay [5] was inactive.
For the compound `C=CCn1c(O)c(N=NC(=S)Nc2ccc(OC)cc2)c2ccccc21`, the result in assay [1], in assay [3], in assay [4] and in assay [5] was inactive. Moreover, the potentiation in assay [2] is 33.5% (active).
For the compound `O=c1c2ccccc2[nH]c(=S)n1C1CCCCC1`, the result in assay [1], in assay [2], in assay [3], in assay [4] and in assay [5] was inactive.
Consider `CCCCCCCCN1[C@@H](CC(C)=O)c2cc(C(F)(F)F)ccc2S1(=O)=O`, for which the result in assay [1], in assay [3], in assay [4] and in assay [5] was inactive. The potentiation in assay [2] is 60.5% (active).
Consider `COc1ccc(OC)c(NC(=S)N2CCC(C(O)(c3ccccc3)c3ccccc3)CC2)c1`, for which the result in assay [1], in assay [4] and in assay [5] was inactive. The potentiation is 43% (active) in assay [2] and 174% (active) in assay [3].
As for `O=C(O)CCCN1C(=O)/C(=C/c2ccc(-c3nc4ccccc4s3)o2)SC1=S`, the outcome in assay [1], in assay [4] and in assay [5] was inactive. Besides, the potentiation in assay [2] was 21.5% (active); in assay [3], 143% (active).

Source of the values: PubChem BioAssay.
